Reference: ChEMBL document CHEMBL3351454, “Design, synthesis, antimicrobial evaluation and molecular docking studies of some new thiophene, pyrazole and pyridone derivatives bearing sulfisoxazole moiety” (2014)
In brackets after ≈: the same amount, converted by molar mass.

Tests used:
Assay type in all cases: functional
Streptococcus pneumoniae [1] = assay: Antimicrobial activity against Streptococcus pneumoniae RCMB 010010 assessed as inhibition zone at 5 mg/ml after 24 hrs; conditions: RCMB 010010, 24 h, read-out: IZ
Method in brief: (§1)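 Agar diffusion on nutrient agar seeded with 10^6 CFU/mL bacteria. Filter-paper disks were loaded with 100 µL of a 5 mg/mL compound solution in DMF, with a DMF-only control. Incubation was 37 °C for 24 h. Inhibition zone in mm (mean ± SD, triplicate plates) was measured beyond the 6 mm diameter.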

Streptococcus pneumoniae [2] = assay: Antimicrobial activity against Streptococcus pneumoniae RCMB 010010 assessed as absence of turbidity after 24 hrs; conditions: RCMB 010010, 24 h
Method in brief: (§2)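 Broth microdilution in Müller–Hinton broth. DMF stocks at 1000 µg/mL were diluted in broth to give twofold serial dilutions over 500–0.007 µg/mL. Bacterial inoculum was about 10^6 CFU/mL in 96-well plates, sealed and incubated at 37 °C for 24 h in a humid chamber. MIC was taken as the lowest concentration with no visible turbidity. DMF and uninoculated-medium controls were included. Only compounds giving zones >10 mm were tested.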

Bacillus subtilis [3] = assay: Antimicrobial activity against Bacillis subtilis RCMB 010067 assessed as inhibition zone at 5 mg/ml after 24 hrs; conditions: RCMB 010067, 24 h, read-out: IZ; method in brief: as §1
Bacillus subtilis [4] = assay: Antimicrobial activity against Bacillis subtilis RCMB 010067 assessed as absence of turbidity after 24 hrs; conditions: RCMB 010067, 24 h; method in brief: as §2
[5] = system: Staphylococcus epidermidis; assay: Antimicrobial activity against Staphylococcus epidermidis RCMB 010024 assessed as inhibition zone at 5 mg/ml after 24 hrs; conditions: RCMB 010024, 24 h, read-out: IZ; method in brief: as §1
[6] = system: Staphylococcus epidermidis; assay: Antimicrobial activity against Staphylococcus epidermidis RCMB 010024 assessed as absence of turbidity after 24 hrs; conditions: RCMB 010024, 24 h; method in brief: as §2
Escherichia coli [7] = assay: Antimicrobial activity against Escherichia coli RCMB 010052 assessed as inhibition zone at 5 mg/ml after 24 hrs; conditions: RCMB 010052, 24 h, read-out: IZ; method in brief: as §1
Escherichia coli [8] = assay: Antimicrobial activity against Escherichia coli RCMB 010052 assessed as absence of turbidity after 24 hrs; conditions: RCMB 010052, 24 h; method in brief: as §2
Proteus vulgaris [9] = assay: Antimicrobial activity against Proteus vulgaris RCMB 010085 assessed as inhibition zone at 5 mg/ml after 24 hrs; conditions: RCMB 010085, 24 h, read-out: IZ; method in brief: as §1
Proteus vulgaris [10] = assay: Antimicrobial activity against Proteus vulgaris RCMB 010085 assessed as absence of turbidity after 24 hrs; conditions: RCMB 010085, 24 h; method in brief: as §2
Klebsiella pneumoniae [11] = assay: Antimicrobial activity against Klebsiella pneumoniae RCMB 010093 assessed as inhibition zone at 5 mg/ml after 24 hrs; conditions: RCMB 010093, 24 h, read-out: IZ; method in brief: as §1
Klebsiella pneumoniae [12] = assay: Antimicrobial activity against Klebsiella pneumoniae RCMB 010093 assessed as absence of turbidity after 24 hrs; conditions: RCMB 010093, 24 h; method in brief: as §2
Aspergillus fumigatus [13] = assay: Antifungal activity against Aspergillus fumigatus RCMB 02568 assessed as inhibition zone at 5 mg/ml after 48 hrs; conditions: RCMB 02568, 48 h, read-out: IZ
Method in brief: (§3)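 Disk diffusion on nutrient agar seeded with 10^4 CFU/mL fungus. Sterile filter-paper disks carried 100 µL of a 5 mg/mL DMF solution, and DMF alone served as control. Plates were incubated at 25 °C for 48 h. Mean inhibition zone in mm ± SD was read beyond the 6 mm diameter, in triplicate.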

Aspergillus fumigatus [14] = assay: Antifungal activity against Aspergillus fumigatus RCMB 02568 assessed as absence of turbidity after 48 hrs; conditions: RCMB 02568, 48 h
Method in brief: as §2, with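 “Sabouraud liquid medium.” for “Müller–Hinton broth.”, “Fungal” for “Bacterial”, “10^4” for “10^6”, “25” for “37”, “48” for “24”, “included.” for “included. Only compounds giving zones >10 mm were tested.”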

[15] = system: Syncephalastrum racemosum; assay: Antifungal activity against Syncephalastrum racemosum RCMB 05922 assessed as inhibition zone at 5 mg/ml after 48 hrs; conditions: RCMB 05922, 48 h, read-out: IZ
[16] = system: Syncephalastrum racemosum; assay: Antifungal activity against Syncephalastrum racemosum RCMB 05922 assessed as absence of turbidity after 48 hrs; conditions: RCMB 05922, 48 h
Geotrichum candidum [17] = assay: Antifungal activity against Geotrichum candidum RCMB 05097 assessed as inhibition zone at 5 mg/ml after 48 hrs; conditions: RCMB 05097, 48 h, read-out: IZ; method in brief: as §3
Geotrichum candidum [18] = assay: Antifungal activity against Geotrichum candidum RCMB 05097 assessed as absence of turbidity after 48 hrs; conditions: RCMB 05097, 48 h
Method in brief: as §2, with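 “Sabouraud liquid medium.” for “Müller–Hinton broth.”, “Fungal” for “Bacterial”, “10^4” for “10^6”, “25” for “37”, “48” for “24”, “included.” for “included. Only compounds giving zones >10 mm were tested.”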

COc1ccc(-c2c(C#N)c(N)n(-c3ccc(S(=O)(=O)Nc4onc(C)c4C)cc3)c(=O)c2C#N)cc1
zone of inhibition at 5000 µg/mL (Streptococcus pneumoniae [1]): 20.3 mm
MIC (Streptococcus pneumoniae [2]): 0.98 µg/mL (≈ 1.9 µM)
zone of inhibition at 5000 µg/mL (Bacillus subtilis [3]): 22.2 mm
MIC (Bacillus subtilis [4]): 0.49 µg/mL (≈ 0.949 µM)
zone of inhibition at 5000 µg/mL [5]: 18.1 mm
MIC [6]: 7.81 µg/mL (≈ 15.1 µM)
zone of inhibition at 5000 µg/mL (Escherichia coli [7]): 16.2 mm
MIC (Escherichia coli [8]): 31.2 µg/mL (≈ 60.5 µM)
zone of inhibition at 5000 µg/mL (Proteus vulgaris [9]): 17.2 mm
MIC (Proteus vulgaris [10]): 15.6 µg/mL (≈ 30.3 µM)
zone of inhibition at 5000 µg/mL (Klebsiella pneumoniae [11]): 22.3 mm
MIC (Klebsiella pneumoniae [12]): 0.49 µg/mL (≈ 0.949 µM)
zone of inhibition at 5000 µg/mL (Aspergillus fumigatus [13]): 20.6 mm
MIC (Aspergillus fumigatus [14]): 0.98 µg/mL (≈ 1.9 µM)
zone of inhibition at 5000 µg/mL [15]: 19.7 mm
MIC [16]: 1.95 µg/mL (≈ 3.78 µM)
zone of inhibition at 5000 µg/mL (Geotrichum candidum [17]): 20.9 mm
MIC (Geotrichum candidum [18]): 0.98 µg/mL (≈ 1.9 µM)

COc1ccc(-c2c(C#N)c(S)n(-c3ccc(S(=O)(=O)Nc4onc(C)c4C)cc3)c(=O)c2C#N)cc1
zone of inhibition at 5000 µg/mL (Streptococcus pneumoniae [1]): 20.6 mm
MIC (Streptococcus pneumoniae [2]): 0.98 µg/mL (≈ 1.84 µM)
zone of inhibition at 5000 µg/mL (Bacillus subtilis [3]): 22.4 mm
MIC (Bacillus subtilis [4]): 0.98 µg/mL (≈ 1.84 µM)
zone of inhibition at 5000 µg/mL [5]: 19.9 mm
MIC [6]: 1.95 µg/mL (≈ 3.65 µM)
zone of inhibition at 5000 µg/mL (Escherichia coli [7]): 20.6 mm
MIC (Escherichia coli [8]): 0.98 µg/mL (≈ 1.84 µM)
zone of inhibition at 5000 µg/mL (Proteus vulgaris [9]): 18.6 mm
MIC (Proteus vulgaris [10]): 3.9 µg/mL (≈ 7.31 µM)
zone of inhibition at 5000 µg/mL (Klebsiella pneumoniae [11]): 21.4 mm
MIC (Klebsiella pneumoniae [12]): 0.98 µg/mL (≈ 1.84 µM)
zone of inhibition at 5000 µg/mL (Aspergillus fumigatus [13]): 20.4 mm
MIC (Aspergillus fumigatus [14]): 0.98 µg/mL (≈ 1.84 µM)
zone of inhibition at 5000 µg/mL [15]: 16.3 mm
MIC [16]: 31.2 µg/mL (≈ 58.6 µM)
zone of inhibition at 5000 µg/mL (Geotrichum candidum [17]): 22.4 mm
MIC (Geotrichum candidum [18]): 0.49 µg/mL (≈ 0.918 µM)
